Each structure is given as a SMILES string. Activity calls are given as the source filed them.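 Rule for the calls, unless noted: active = NADPH fluorescence slope more negative than the mean of all samples by about 3 SD, 99.7% confidence; inactive = the rest.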

A word on the inhibition: it is the relative decrease from the control value, in per cent.

A short description of assay [1]: inhibitors of TNFa-induced NFkB p65 translocation, primary screen, imaging, HUVEC, MLSMR starter and 10KST1 sets (AID 438;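 active = inhibition above 20% together with a positive visual image hit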;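 note: compound added about 3h40 before a 20 min TNFalpha stimulation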;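 for inhibition: signal is the nuclear over cytoplasmic p65 intensity ratio per well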). As to conditions: HUVEC TNFa-induced p65 nuclear translocation; cell count: measured here: nuclei count (cytotoxicity indicator), at 2.08 µM; inhibition: at 2 µM, stronger effect = higher value, 0% TNFa-plus-vehicle, 100% no-TNFa wells.
Assay [2] is described as follows: inhibitors of mutant huntingtin aggregation, primary screen, imaging, exon1htt(103Q)mCFP cells, high-content imaging (AID 483;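 active = visual image review flags a hit and inhibition of aggregation exceeds 20%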;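 note: compound exposure lasted 3 days before fixation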;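 for nuclei count: percent of the per-plate median nuclei count of sample wells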). As to conditions: exon1htt(103Q)mCFP cell line, aggregate imaging, at 2 µM; inhibition of aggregation: stronger effect = higher value; nuclei count: measured here: cell count, toxicity.
Assay [3] is described as follows: inhibitors of E-selectin induction by TNFa, primary screen, imaging, HUVEC, immunofluorescence, MLSMR starter and 10KST1 sets (AID 487;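 active = visually confirmed hit in the image check and inhibition above 20%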;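 for inhibition: signal is fraction of cell area covered by stained E-selectin grains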;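 for nuclei count: 100% = median nuclei count of all wells on the same plate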). The note with it: HUVEC TNFalpha-induced E-selectin immunofluorescence imaging, at 2 µM; inhibition: stronger effect = higher value; nuclei count: measured here: cell number, toxicity.
In assay [4] the target is Voltage-gated potassium channel subunit beta-2 (Rattus norvegicus) (UniProt P62483). The assay can be described thus: KvBeta enzyme negative modulators, primary screen, biochemical, NADPH fluorescence (AID 622;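 active = fluorescence slope higher than the sample average by over 3 SD, cut at about -0.22 in these data, passing the limit was not always enough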;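 note: slope of raw intensity against log time taken from 70 to 1610 s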). As to conditions: recombinant KvBeta, 4-cyanobenzaldehyde reduction, at 10 µM, stronger effect = higher value.
Sequence of Voltage-gated potassium channel subunit beta-2 (Rattus norvegicus) (P62483 whole entry, looked up): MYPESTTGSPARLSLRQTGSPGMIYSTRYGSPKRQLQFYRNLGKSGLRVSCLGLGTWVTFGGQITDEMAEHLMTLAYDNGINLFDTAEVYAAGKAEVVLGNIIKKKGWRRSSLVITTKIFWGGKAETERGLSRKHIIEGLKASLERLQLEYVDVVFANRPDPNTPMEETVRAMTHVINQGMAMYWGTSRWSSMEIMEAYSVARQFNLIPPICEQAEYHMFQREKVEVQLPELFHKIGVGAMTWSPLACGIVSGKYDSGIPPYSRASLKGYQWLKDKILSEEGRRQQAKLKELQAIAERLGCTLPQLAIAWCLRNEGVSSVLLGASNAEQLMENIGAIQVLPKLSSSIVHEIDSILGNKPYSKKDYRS
Assay [5] has the same target. The assay can be described thus: KvBeta positive modulators, primary screen, biochemical, NADPH fluorescence (AID 623).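 Note: fluorescence intensity change per second fitted from 20 to 320 s.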 The note with it: Recombinant KvBeta, NADPH fluorescence decrease slope, 10 min; at 10 µM; stronger effect = lower value.
Assay [6] addresses Alpha-2C adrenergic receptor (Homo sapiens) (UniProt P18825). The assay can be described thus: modulators of alpha2C/GIRK thallium flux, primary screen, cell-based, HEK293 alpha2C/GIRK1/2 (AID 624;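 active = fluorescence slope after compound addition differing from the mean of all screened samples at 99.7% confidence, in either direction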;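 note: slope of fluorescence ratio to pre-addition baseline per second over 15 to 24 s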). As to conditions: thallium flux BTC fluorescence, at 10 µM, actives lie on both sides.
Assay [7] can be described thus: inhibitors of larval lipid processing in zebrafish, primary screen, whole organism, PED6 fluorescence, gall bladder and intestine (AID 686;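 active = a full or partial loss of lipid-probe fluorescence in the fish gall bladder, intestine or both, judged by eye; inactive = no fluorescence loss, or compound toxic to the fish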;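 note: larvae 5 to 7 days old with five fish per well; signal comes from phospholipase A2 cleavage of quenched PED6 carried via bile; overnight exposure to compound and PED6 before scoring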). As to conditions: Zebrafish larvae PED6 lipid processing, fluorescence scoring; screened at 20 µM (by protocol). The gist of the method: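 Test system – live zebrafish larvae aged 5-7 days, whole organism · Buffer or medium – E3 fish medium · Reagent – quenched phospholipase substrate PED6, 100 nM final, ingested by larvae · Doses – 20 µM single dose · Incubation – overnight compound and PED6 incubation · Technique – visual fluorescence microscopy scoring of gall bladder, gut · Read-out basis – visual per-well fluorescence inhibition score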

Assay [8] in a line: inhibitors of Sendai virus-induced IRF3 signaling, primary screen, TLR/RLR signaling modifier project, cell-based, Sendai virus stimulus, luciferase, 10K MLSCN set (AID 602276;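 active = inhibition at or above 50% at 10 µM; inactive = inhibition below 50%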;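 note: firefly luciferase from ISG56 promoter only with Renilla not read in this screen; 0% = Sendai virus plus DMSO and 100% = medium plus DMSO without virus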). As to conditions: HEK293 RL24 IRF3 luciferase reporter, at 10 µM, stronger effect = higher value. On the technique in general: A reporter such as luciferase makes a cellular process visible.
Assay [9] in a line: inhibitors of poly I:C-induced TLR3 signaling, primary screen, cell-based, poly I:C stimulus, luciferase, 10K MLSCN set (AID 602277;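 active = inhibition of the reporter signal at or above 50%; inactive = inhibition below 50%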). The note with it: HEK293-TLR3 RL24 IRF3 luciferase reporter, at 10 µM, stronger effect = higher value.

Sequence of Alpha-2C adrenergic receptor (Homo sapiens) (P18825 whole entry, looked up): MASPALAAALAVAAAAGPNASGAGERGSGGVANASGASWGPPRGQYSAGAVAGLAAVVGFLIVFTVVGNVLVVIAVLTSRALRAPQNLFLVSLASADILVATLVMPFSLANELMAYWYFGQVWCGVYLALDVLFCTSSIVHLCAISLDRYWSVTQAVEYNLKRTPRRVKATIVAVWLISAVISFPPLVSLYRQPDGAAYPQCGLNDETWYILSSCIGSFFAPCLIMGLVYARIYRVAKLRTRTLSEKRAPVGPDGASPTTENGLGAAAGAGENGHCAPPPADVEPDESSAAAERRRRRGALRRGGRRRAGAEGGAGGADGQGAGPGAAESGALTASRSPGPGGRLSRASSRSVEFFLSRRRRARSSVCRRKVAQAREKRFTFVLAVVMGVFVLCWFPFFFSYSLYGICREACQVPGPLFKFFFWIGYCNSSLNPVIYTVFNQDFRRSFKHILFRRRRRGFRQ

As to `COC(=O)C1=C(C)Nc2ncnn2C1c1ccco1` (stereo unspecified), the cell count in assay [1] was found to be 303. Further, the inhibition in [1] is -4.2% (inactive); in assay [3], 5.2% (inactive); in assay [8], 15.5% (inactive); in assay [9] it was 16.5% (inactive). The inhibition of aggregation in [2] is -6.6% (inactive). Moreover, the nuclei count in assay [2] stood at 100%; in assay [3], 93.9%. In addition, the fluorescence slope in assay [4] is -0.432 (inactive). The NADPH fluorescence slope in [5] was -6e-05 (inactive). Also, the slope in [6] is 0.00405 (inactive). The outcome in [7] was inactive.
For `O=C(C1CCCO1)N1CCN(S(=O)(=O)c2ccccc2)CC1` (stereo unspecified), the cell count in [1] was 328. In addition, the inhibition in assay [1] was 4% (inactive); in assay [3], -28.4% (inactive); in [8], 12.6% (inactive); in [9] it was 12.9% (inactive). In assay [2], the inhibition of aggregation was 3.2% (inactive). In addition, the nuclei count amounted to 86.5% in [2] and 102% in assay [3]. In assay [4], the fluorescence slope was -0.439 (inactive). Besides, the NADPH fluorescence slope in assay [5] is -8.1e-05 (inactive). In addition, the slope in assay [6] was 0.00532 (inactive). Besides, the call in assay [7] was inactive.
Take `O=C(O)C1CCCCC1C(=O)Nc1ccccn1` (stereo unspecified): the cell count in [1] was 475. For the same molecule, the inhibition is -7.1% (inactive) in assay [1], 18.5% (inactive) in [3], 7.72% (inactive) in assay [8] and 0.963% (inactive) in assay [9]. In addition, in assay [2], the inhibition of aggregation was -2.7% (inactive). Also, the nuclei count in [2] was 109%; in assay [3], 83.2%. Besides, the fluorescence slope in assay [4] was -0.445 (inactive). In addition, the NADPH fluorescence slope in [5] was -5e-05 (inactive). In [6], the slope is 0.00502 (inactive). Besides, the result in assay [7] was inactive.
As to `CC(=O)NCCC(=O)Nc1ccc(C)c(F)c1`, the cell count in [1] is 417. Also, the inhibition in [1] was -4.4% (inactive); in assay [3], -55.7% (inactive); in assay [8] it was -3.46% (inactive); in assay [9], -7.08% (inactive). The inhibition of aggregation in assay [2] is -5.1% (inactive). For the same molecule, the nuclei count is 109% in assay [2] and 110% in assay [3]. The fluorescence slope in [4] was -0.451 (inactive). The NADPH fluorescence slope in assay [5] is -1.3e-05 (inactive). In addition, the slope in assay [6] is 0.00617 (inactive). For the same molecule, in [7], the molecule was called inactive.
As to `CCOCCCN(Cc1cc2cc(C)cc(C)c2[nH]c1=O)C(=O)N(CC)CC`, in assay [1], the cell count turned out to be 320. Also, the inhibition in assay [1] was 4.5% (inactive); in assay [3], -15.3% (inactive); in assay [8] it was -10.7% (inactive); in assay [9] it was -6.77% (inactive). For the same molecule, in assay [2], the inhibition of aggregation was 2.5% (inactive). For the same molecule, the nuclei count in assay [2] came to 92.2%; in [3], 106%. In addition, the fluorescence slope in assay [4] was -0.423 (inactive). For the same molecule, the NADPH fluorescence slope in assay [5] was -3.6e-05 (inactive). In assay [6], the slope is 0.00543 (inactive). The outcome in assay [7] was inactive.
In the case of `Cc1oc2c(c1C(=O)NCc1ccccc1)CCCC2`, the cell count in assay [1] worked out at 437. Further, the inhibition is 1.3% (inactive) in [1], 4.8% (inactive) in [3], 9.63% (inactive) in assay [8] and 4.5% (inactive) in [9]. Besides, the inhibition of aggregation in assay [2] is -13.6% (inactive). Besides, the nuclei count in [2] came to 108%; in assay [3], 130%. For the same molecule, the fluorescence slope in assay [4] was -0.464 (inactive). Besides, the NADPH fluorescence slope in [5] is -4.8e-05 (inactive). For the same molecule, the slope in [6] is 0.00391 (inactive). Besides, the result in assay [7] was inactive.
On to `c1ccc(-c2nnc(SCc3nc4ccccc4[nH]3)o2)cc1`, for which the cell count in assay [1] was 285. Besides, the inhibition was 8.2% (inactive) in assay [1], 34.3% (inactive) in assay [3], 12.6% (inactive) in assay [8] and -7.21% (inactive) in [9]. Further, the inhibition of aggregation in assay [2] was -3.4% (inactive). Besides, the nuclei count is 94.1% in [2] and 87.8% in [3]. Also, the fluorescence slope in assay [4] was -0.304 (inactive). In assay [5], the NADPH fluorescence slope is -1.4e-05 (inactive). Further, the slope in assay [6] is 0.00613 (inactive). The call in [7] was inactive.
For `COc1ccc(S(=O)(=O)Nc2ccc(Cl)cn2)c(C)c1C`, in assay [1], the cell count stood at 482. Further, the inhibition in assay [1] is -29.6% (inactive); in [3] it was -46.8% (inactive); in assay [8], 11.2% (inactive); in [9], 1.09% (inactive). Besides, the inhibition of aggregation in [2] is -3.5% (inactive). Further, the figures for the nuclei count in assay [2] and in [3] were 62% and 98.5%, respectively. For the same molecule, in [4], the fluorescence slope is -0.387 (inactive). The NADPH fluorescence slope in assay [5] was -4.6e-05 (inactive). Further, in assay [6], the slope was 0.00866 (inactive). For the same molecule, in assay [7], the call was inactive.
For the molecule `Brc1ccc2ncnc(Nc3ccc(N4CCOCC4)cc3)c2c1`, in [1], the cell count was found to be 534. Besides, the inhibition is -13.2% (inactive) in assay [1], 29.5% (inactive) in [3], 16.4% (inactive) in [8] and 1.52% (inactive) in assay [9]. Also, in assay [2], the inhibition of aggregation is 8.9% (inactive). The nuclei count in [2] came to 106%; in assay [3] it was 84.4%. The fluorescence slope in assay [4] is -0.375 (inactive). Further, in [5], the NADPH fluorescence slope is -5.5e-05 (inactive). Further, the slope in [6] is 0.00328 (inactive). In addition, the outcome in assay [7] was inactive.
With `Cc1ccc(C(=O)Nc2c(C(=O)N3CCOCC3)cnn2-c2ccccc2)cc1`, the cell count in [1] is 354. Further, the inhibition in assay [1] was 5.4% (inactive); in assay [3] it was -6.5% (inactive); in assay [8], 14% (inactive); in [9], 15.4% (inactive). Besides, the inhibition of aggregation in assay [2] is -0.9% (inactive). The figures for the nuclei count in [2] and in assay [3] were 102% and 105%, respectively. In addition, the fluorescence slope in [4] was -0.321 (inactive). The NADPH fluorescence slope in [5] is -3.7e-05 (inactive). In addition, the slope in [6] is 0.00471 (inactive). For the same molecule, the call in assay [7] was inactive.
`Cc1cc(C)n(C(C)n2nc(C)cc2C)n1`: the cell count in [1] amounted to 367. In addition, the inhibition is 4.3% (inactive) in [1], -37% (inactive) in assay [3], 11.8% (inactive) in [8] and 12.7% (inactive) in assay [9]. Also, the inhibition of aggregation in assay [2] was -9.9% (inactive). For the same molecule, the nuclei count in [2] is 110%; in [3], 68%. Also, the fluorescence slope in assay [4] was -0.364 (inactive). Further, in assay [5], the NADPH fluorescence slope was -6.5e-05 (inactive). In addition, the slope in assay [6] is 0.00585 (inactive). In assay [7], the call was inactive.
Turning to `COc1cccc(NC(=O)c2ccccc2NS(C)(=O)=O)c1`, the cell count in assay [1] was 328. In addition, the inhibition in [1] was -6.5% (inactive); in [3] it was -133% (inactive); in assay [8], 18.7% (inactive); in assay [9], 13.1% (inactive). For the same molecule, in assay [2], the inhibition of aggregation was -12.9% (inactive). For the same molecule, the nuclei count in assay [2] was found to be 112%; in [3], 149%. Moreover, the fluorescence slope in assay [4] was -0.418 (inactive). Besides, in assay [5], the NADPH fluorescence slope is -3.8e-05 (inactive). Also, the slope in assay [6] was 0.00548 (inactive). Moreover, in assay [7], the result was inactive.
Consider `COC(=O)c1[nH]c2ccc(C)cc2c1NC(=O)CN1CCCC(C)(C)C1`, for which, in assay [1], the cell count turned out to be 422. Moreover, the inhibition in [1] is 7.3% (inactive); in assay [3] it was -330% (inactive); in assay [8], 8.28% (inactive); in assay [9], 18% (inactive). In addition, the inhibition of aggregation in [2] was -2.1% (inactive). Also, the results for the nuclei count in [2] and in assay [3] were 101% and 107%, respectively. In addition, in assay [4], the fluorescence slope is -0.37 (inactive). Also, the NADPH fluorescence slope in assay [5] is -2.6e-05 (inactive). Also, the slope in assay [6] was 0.00452 (inactive). Further, the call in [7] was inactive.
